Assay [1] deals with T1, Urokinase-type plasminogen activator (Homo sapiens, UniProt P00749).
Assay [2] deals with T1, Urokinase-type plasminogen activator. This is another data set of the same source.
In assay [3] the target is T2, Prothrombin (Homo sapiens, UniProt P00734). The assay can be described thus: Inhibition of human thrombin. The method in brief:
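Human plasma thrombin was assayed at 37 °C in Tris pH 8.3. […] Initial rate was read at 405 nm, in duplicate. IC50 was obtained from a four-parameter logistic fit.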

The target of assay [4] is T3, Coagulation factor X (Homo sapiens, UniProt P00742). The assay can be described thus: Inhibition of factor 10a. Summed up: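 Human factor Xa (FX activated with Russell's viper venom) at about 5 mU was preincubated with inhibitor (0–250 µM final) for 15 min at 37 °C. […] IC50 came from a four-parameter logistic fit.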
T3 sequence (P00742 41-179 limits assumed): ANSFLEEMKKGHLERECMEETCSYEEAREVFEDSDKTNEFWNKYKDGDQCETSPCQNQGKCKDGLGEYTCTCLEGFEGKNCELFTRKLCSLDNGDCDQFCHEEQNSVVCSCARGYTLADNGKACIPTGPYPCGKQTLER
T3 sequence (P00742 235-488 limits assumed): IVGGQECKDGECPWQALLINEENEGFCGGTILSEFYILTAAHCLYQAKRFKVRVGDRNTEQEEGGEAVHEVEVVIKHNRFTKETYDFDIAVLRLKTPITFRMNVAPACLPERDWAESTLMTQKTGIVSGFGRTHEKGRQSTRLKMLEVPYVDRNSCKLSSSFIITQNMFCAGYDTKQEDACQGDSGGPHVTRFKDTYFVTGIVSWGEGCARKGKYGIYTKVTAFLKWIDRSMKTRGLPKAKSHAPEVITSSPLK
The species entered for assay [5] is Homo sapiens. The assay can be described thus: Selectivity index, ratio of IC50 for human thrombin to IC50 for human uPA. Summed up:
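Selectivity index is IC50(thrombin)/IC50(uPA). Thrombin: human plasma-derived, about 5 mU, 580 µM S-2366, Tris pH 8.3. uPA: human, about 1 mU, 250 µM S-2444, 50 mM Tris pH 8.8. Both had 15 min preincubation at 37 °C, 405 nm initial rates in duplicate, and a four-parameter logistic fit.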

The species named for assay [6] is Homo sapiens. The assay can be described thus: Selectivity index, ratio of IC50 for human plasmin to IC50 for human uPA. The method in brief: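 Selectivity index is IC50(plasmin)/IC50(uPA). Plasmin: human plasma-derived, about 5 mU, 580 µM S-2366, Tris pH 7.4. uPA: human, about 1 mU, 250 µM S-2444, 50 mM Tris pH 8.8. Both had 15 min preincubation at 37 °C, 405 nm initial rates in duplicate, and a four-parameter logistic fit.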

The species named for assay [7] is Homo sapiens. The assay can be described thus: Selectivity index, ratio of IC50 for human recombinant tPA to IC50 for human uPA.
The species named for assay [8] is Homo sapiens. Nature of the assay: Selectivity index, ratio of IC50 for human factor 10a to IC50 for human uPA.
Assay [9] addresses T2, Prothrombin. The assay can be described thus: Inhibition of thrombin at 100 uM.
The next assay addresses Plasminogen (Homo sapiens, UniProt P00747). The assay can be described thus: Inhibition of human plasmin. The method in brief:
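Plasmin from human plasma at about 5 mU was preincubated with inhibitor (0–250 µM final) for 15 min at 37 °C. Substrate was S-2366 at 580 µM in Tris pH 7.4. Initial rate was read at 405 nm, in duplicate. IC50 came from a four-parameter logistic fit.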

The target of assay [10] is Tissue-type plasminogen activator (Homo sapiens, UniProt P00750). The assay can be described thus: Inhibition of human recombinant tPA.
Chain of Tissue-type plasminogen activator (P00750 whole entry): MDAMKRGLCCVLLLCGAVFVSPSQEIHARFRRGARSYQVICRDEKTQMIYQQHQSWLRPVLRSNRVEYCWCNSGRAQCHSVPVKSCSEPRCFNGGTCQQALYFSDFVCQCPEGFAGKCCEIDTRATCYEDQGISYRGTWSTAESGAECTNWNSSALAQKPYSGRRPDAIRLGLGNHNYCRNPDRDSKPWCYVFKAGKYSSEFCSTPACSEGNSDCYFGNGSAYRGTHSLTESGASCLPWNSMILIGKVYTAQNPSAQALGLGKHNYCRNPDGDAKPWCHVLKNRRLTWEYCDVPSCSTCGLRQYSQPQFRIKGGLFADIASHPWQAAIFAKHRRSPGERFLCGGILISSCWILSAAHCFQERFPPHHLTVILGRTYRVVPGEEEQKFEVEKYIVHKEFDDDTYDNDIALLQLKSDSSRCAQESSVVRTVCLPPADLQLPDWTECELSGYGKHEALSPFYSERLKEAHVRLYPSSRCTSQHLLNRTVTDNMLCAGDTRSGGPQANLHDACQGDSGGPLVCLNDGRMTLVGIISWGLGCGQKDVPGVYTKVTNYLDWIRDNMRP
In assay [11] the target is T3, Coagulation factor X. The assay can be described thus: Inhibition of factor 10a at 250 uM.
Assay [12] has as its target T3, Coagulation factor X. Nature of the assay: Inhibition of factor 10a at 62 uM.
The target in assay [13] is T2, Prothrombin. Nature of the assay: Inhibition of human thrombin at 250 uM. The method in brief: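 Human plasma thrombin was assayed at 37 °C in Tris pH 8.3. IC50 was obtained from a four-parameter logistic fit.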

The source made the active and inactive calls. The rule behind the calls is not given here.

Chain of Plasminogen (P00747 97-580 limits assumed): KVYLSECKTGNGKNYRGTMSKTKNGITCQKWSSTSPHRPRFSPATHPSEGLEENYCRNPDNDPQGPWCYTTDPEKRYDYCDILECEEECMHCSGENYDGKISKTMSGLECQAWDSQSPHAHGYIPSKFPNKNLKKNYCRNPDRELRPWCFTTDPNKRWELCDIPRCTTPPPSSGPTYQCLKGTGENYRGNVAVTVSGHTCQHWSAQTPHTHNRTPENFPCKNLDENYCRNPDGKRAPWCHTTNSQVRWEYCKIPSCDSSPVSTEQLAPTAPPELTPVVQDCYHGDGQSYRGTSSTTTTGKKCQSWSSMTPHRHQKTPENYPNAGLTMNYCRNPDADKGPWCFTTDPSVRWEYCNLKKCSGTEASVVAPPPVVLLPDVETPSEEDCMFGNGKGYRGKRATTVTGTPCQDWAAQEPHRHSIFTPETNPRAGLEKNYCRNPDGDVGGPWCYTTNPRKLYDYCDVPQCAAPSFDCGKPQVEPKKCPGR
Chain of Plasminogen (P00747 581-810 limits assumed): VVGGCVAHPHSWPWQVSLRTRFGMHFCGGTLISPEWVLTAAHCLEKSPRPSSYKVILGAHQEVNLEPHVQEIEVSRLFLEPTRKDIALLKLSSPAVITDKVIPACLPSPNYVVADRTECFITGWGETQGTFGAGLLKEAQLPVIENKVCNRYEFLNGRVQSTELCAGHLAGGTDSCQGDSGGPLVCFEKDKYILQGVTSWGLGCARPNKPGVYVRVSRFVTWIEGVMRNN

On to `CC(=O)NC(Cc1ccc(NC(=N)N)cc1)P(=O)(Oc1ccccc1)Oc1ccccc1` (stereo not drawn), for which the Kapp in [1] stood at 1.4e+06 M⁻¹ s⁻¹. In assay [2], this molecule showed an IC50 of 0.0072 µM.
In assay [1], `N=C(N)Nc1ccc(CC(NC(=O)c2ccccc2)P(=O)(Oc2ccccc2)Oc2ccccc2)cc1` (stereo not drawn) came in with a Kapp of 2400 M⁻¹ s⁻¹.
Molecule `CS(=O)(=O)NC(Cc1ccc(NC(=N)N)cc1)P(=O)(Oc1ccccc1)Oc1ccccc1` (stereo not drawn) gave a Kapp in assay [1] of 140000 M⁻¹ s⁻¹. Also, the IC50 against Prothrombin [3] is 125 µM; against Coagulation factor X [4], 250 µM.
`N=C(N)c1ccc(CCC(NC(=O)OCc2ccccc2)P(=O)(Oc2ccccc2)Oc2ccccc2)cc1` (stereo not drawn) returned a Kapp in [1] of 140 M⁻¹ s⁻¹. Besides, the Ratio IC50 in the assay listed under Homo sapiens [5] is 20; in the assay listed under Homo sapiens [6], 7; in the assay filed under Homo sapiens [7], 70; in the assay listed under Homo sapiens [8], 15.
`N=C(N)Nc1ccc(CC(NS(=O)(=O)c2cccc3ccccc23)P(=O)(Oc2ccccc2)Oc2ccccc2)cc1` (stereo not drawn): the Kapp in assay [1] turned out to be 7300 M⁻¹ s⁻¹.
Molecule `CC(=O)Nc1ccc(OP(=O)(Oc2ccc(NC(C)=O)cc2)C(Cc2ccc(NC(=N)N)cc2)NC(=O)OCc2ccccc2)cc1` (stereo not drawn) came in with a Kapp in assay [1] of 80000 M⁻¹ s⁻¹. Besides, the Ratio IC50 was 90 in the assay filed under Homo sapiens [5], 200 in the assay listed under Homo sapiens [6], 1700 in the assay filed under Homo sapiens [7] and 23000 in the assay listed under Homo sapiens [8].
For the molecule `C[C@H](NC(=O)[C@@H](CO)NS(=O)(=O)Cc1ccccc1)C(=O)NCc1ccc(NC(=N)N)cc1`, at Prothrombin [9], the outcome was inactive. The Ki at Plasminogen was 40 µM; in assay [10], greater than 2.5 µM; in [2] it was 0.016 µM.
Consider `CC(=O)Nc1ccc(OP(=O)(Oc2ccc(NC(C)=O)cc2)C(Cc2ccc(NC(=N)N)cc2)NS(C)(=O)=O)cc1` (stereo not drawn), for which, in [1], the Kapp amounted to 210000 M⁻¹ s⁻¹. Also, the Ratio IC50 in the assay filed under Homo sapiens [5] was 700; in the assay listed under Homo sapiens [6], 550; in the assay listed under Homo sapiens [7] it was 1000. The inhibition against Coagulation factor X [11] stood at 55%.
Turning to `C[C@H](NC(=O)[C@@H](CO)NS(=O)(=O)Cc1ccccc1)C(=O)NC(Cc1ccc(NC(=N)N)cc1)P(=O)(Oc1ccccc1)Oc1ccccc1` (stereo partly drawn), the IC50 in assay [2] worked out at 0.004 µM; on Coagulation factor X [4] it was 33.5 µM.
`N=C(N)c1ccc(C(NC(=O)OCc2ccccc2)P(=O)(Oc2ccccc2)Oc2ccccc2)cc1` (stereo not drawn) gave a Kapp in assay [1] of 43 M⁻¹ s⁻¹.
`N=C(N)Nc1ccc(CC(NS(=O)(=O)Cc2ccccc2)P(=O)(Oc2ccccc2)Oc2ccccc2)cc1` (stereo not drawn): the Kapp in [1] was 19000 M⁻¹ s⁻¹. The inhibition against Coagulation factor X [12] was found to be 59%.
For `N=C(N)Nc1ccc(CNC(=O)OCc2ccccc2)cc1`, the Ki (on Prothrombin [3]; on Plasminogen; in [10]; on Coagulation factor X [4]) was greater than 1000 µM throughout.
Turning to `N=C(N)NCCCC(NC(=O)OCc1ccccc1)P(=O)(Oc1ccccc1)Oc1ccccc1` (stereo not drawn), in assay [1], the Kapp came to 100 M⁻¹ s⁻¹. The Ratio IC50 was found to be 0.9 in the assay listed under Homo sapiens [5], 35 in the assay listed under Homo sapiens [6] and 50 in the assay listed under Homo sapiens [7]. In addition, the IC50 at Prothrombin [3] came to 0.78 µM; on Plasminogen it was 30 µM; in [10], 44 µM; in [2], 0.84 µM. For the same molecule, the inhibition at Coagulation factor X [11] turned out to be 70%.
In [1], `CCOC(=O)NC(Cc1ccc(NC(=N)N)cc1)P(=O)(Oc1ccccc1)Oc1ccccc1` (stereo not drawn) had a Kapp of 40000 M⁻¹ s⁻¹.
Consider `CC(C)c1cc(C(C)C)c(S(=O)(=O)NC(Cc2ccc(NC(=N)N)cc2)P(=O)(Oc2ccccc2)Oc2ccccc2)c(C(C)C)c1` (stereo not drawn), for which, in [1], the Kapp was determined as 1600 M⁻¹ s⁻¹. This molecule also came in with an inhibition against Prothrombin [13] of 60%. Further, the results for the Ratio IC50 in the assay filed under Homo sapiens [6], in the assay listed under Homo sapiens [7] and in the assay listed under Homo sapiens [8] were 500, 60 and 80, respectively.
On to `N=C(N)c1ccc(CC(NC(=O)OCc2ccccc2)P(=O)(Oc2ccccc2)Oc2ccccc2)cc1` (stereo not drawn), for which the Kapp in assay [1] is 2000 M⁻¹ s⁻¹. The inhibition against Coagulation factor X [11] was 65%.
As for `N=C(N)Nc1ccc(CC(NC(=O)OCc2ccccc2)P(=O)(Oc2ccccc2)Oc2ccccc2)cc1` (stereo not drawn), in assay [1], the Kapp was determined as 42000 M⁻¹ s⁻¹.

Source of the values: ChEMBL document CHEMBL1138351, “Small, potent, and selective diaryl phosphonate inhibitors for urokinase-type plasminogen activator with in vivo antimetastatic properties” (J Med Chem, 2007).
